Experimental data reported in ChEMBL document CHEMBL1938286, “A concise synthesis of viscolin, and its anti-inflammatory effects through the suppression of iNOS, COX-2, ERK phosphorylation and proinflammatory cytokines expressions” (Eur J Med Chem, 2012).
Values after ≈ are worked out from the molar mass of the structure shown. Active and inactive are the calls of the source. The rule behind the calls is not given here.

How the values were obtained:
[1] = Antioxidant activity in human neutrophils assessed as inhibition of fMLP/CB-induced superoxide anion generation; assay type: functional, cell-based; details: Neutrophil
[2] = Antiinflammatory activity in human neutrophils assessed as inhibition of fMLP/CB-induced elastase release; assay type: functional, cell-based; details: Neutrophil
[3] = test system: RAW264.7; experiment: Cytotoxicity against mouse RAW264.7 cells after 24 hrs by MTT assay; assay type: cell-based; details: raw264.7, 24 h
In short: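 RAW 264.7 cells (2 × 10⁵, DMEM + 10% FBS, grown 1 day to near confluence) exposed to test agent with 100 ng/mL LPS for 24 h. After two DPBS washes, 0.5 mg/mL MTT was added for 2 h at 37 °C. Formazan was dissolved in DMSO for 30 min and absorbance read at 570 nm.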

[4] = test system: RAW264.7; experiment: Antiinflammatory activity in mouse RAW264.7 cells assessed as inhibition of LPS-induced NO production administered 1 hr before LPS challenge measured after 24 hrs by Griess method; assay type: functional, cell-based
[5] = test system: RAW264.7; experiment: Antiinflammatory activity in mouse RAW264.7 cells assessed as inhibition of LPS-induced NO production at 5 uM administered 1 hr before LPS challenge measured after 24 hrs by Griess method; assay type: functional, cell-based
[6] = test system: Mus musculus; experiment: Antiinflammatory activity in ICR mouse assessed as decrease in carrageenan-induced MDA level at 8 mg/kg, ip measured after 5 hrs; assay type: functional, organism-based; design: dose 8 mg/kg
In short: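 Male ICR mice (n = 6 per group) were dosed 30 min before intraplantar carrageenan. MDA in the edematous paw tissue was determined at the 5th hr after carrageenan.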

[7] = test system: Mus musculus; experiment: Antiinflammatory activity in ICR mouse assessed as decrease in carrageenan-induced serum NO level at 8 mg/kg, ip measured after 5 hrs; assay type: functional, organism-based; design: dose 8 mg/kg
In short: (§1)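 Male ICR mice (18–25 g, n = 6 per group). Carrageenan was injected intraplantar into the paw, with drug given 30 min beforehand. Serum was collected at the 5th hr. Nitrite was measured colorimetrically by Griess reaction, and TNF-α by commercial ELISA. Data are mean ± SEM.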

[8] = test system: Mus musculus; experiment: Antiinflammatory activity in ICR mouse assessed as decrease in carrageenan-induced serum TNFalpha level at 8 mg/kg, ip measured after 5 hrs; assay type: functional, organism-based; design: dose 8 mg/kg; in short: as §1
[9] = test system: Mus musculus; experiment: Antiinflammatory activity in ICR mouse assessed as decrease in carrageenan-induced serum TNFalpha level at 2 mg/kg, ip; assay type: functional, organism-based; design: dose 2 mg/kg; in short: as §1
[10] = test system: Mus musculus; experiment: Antiinflammatory activity in ICR mouse assessed as decrease in carrageenan-induced serum TNFalpha level at 4 mg/kg, ip; assay type: functional, organism-based; design: dose 4 mg/kg; in short: as §1
[11] = test system: Mus musculus; experiment: Antiinflammatory activity in ICR mouse assessed as decrease in carrageenan-induced serum TNFalpha level at 8 mg/kg, ip; assay type: functional, organism-based; design: dose 8 mg/kg; in short: as §1
[12] = test system: Mus musculus; experiment: Antioxidant activity in carrageenan-stimulated ICR mouse assessed as increase in CAT activity at 2 mg/kg, ip measured after 5 hrs; assay type: functional; details: route intraperitoneal
In short: (§2)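 Male ICR mice (n = 6 per group) received the drug 30 min before intraplantar carrageenan, and paw tissue was taken at the 5th hr. Total SOD was measured by inhibition of cytochrome c reduction, CAT by Aebi's method, and cytosolic GPx by Paglia–Valentine. Activities are in U/mg protein, given as mean ± SEM.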

[13] = test system: Mus musculus; experiment: Antioxidant activity in carrageenan-stimulated ICR mouse assessed as increase in CAT activity at 4 mg/kg, ip measured after 5 hrs; assay type: functional; details: route intraperitoneal; in short: as §2
[14] = test system: Mus musculus; experiment: Antioxidant activity in carrageenan-stimulated ICR mouse assessed as increase in CAT activity at 8 mg/kg, ip measured after 5 hrs; assay type: functional; details: route intraperitoneal; in short: as §2
[15] = test system: Mus musculus; experiment: Antioxidant activity in carrageenan-stimulated ICR mouse assessed as increase in SOD activity at 2 mg/kg, ip measured after 5 hrs; assay type: functional; details: route intraperitoneal; in short: as §2
[16] = test system: Mus musculus; experiment: Antioxidant activity in carrageenan-stimulated ICR mouse assessed as increase in SOD activity at 4 mg/kg, ip measured after 5 hrs; assay type: functional; details: route intraperitoneal; in short: as §2
[17] = test system: RAW264.7; experiment: Antiinflammatory activity in mouse RAW264.7 cells assessed as inhibition of LPS-induced NO production at 10 uM administered 1 hr before LPS challenge measured after 24 hrs by Griess method; assay type: functional, cell-based
[18] = test system: RAW264.7; experiment: Antiinflammatory activity in mouse RAW264.7 cells assessed as inhibition of LPS-induced NO production at 20 uM administered 1 hr before LPS challenge measured after 24 hrs by Griess method; assay type: functional, cell-based
[19] = test system: RAW264.7; experiment: Antiinflammatory activity in LPS-stimulated mouse RAW264.7 cells assessed as inhibition of COX-2 protein expression after 24 hrs by Western blot analysis; assay type: functional, cell-based
[20] = test system: RAW264.7; experiment: Antiinflammatory activity in LPS-stimulated mouse RAW264.7 cells assessed as inhibition of iNOS protein expression after 24 hrs by Western blot analysis; assay type: functional, cell-based
[21] = test system: RAW264.7; experiment: Down regulation of COX-2 protein expression in LPS-stimulated mouse RAW264.7 cells at 20 uM after 24 hrs by Western blot analysis; assay type: functional
In short: (§3)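 RAW 264.7 cells were pretreated with test agent for 1 h, then stimulated with 100 ng/mL LPS for 24 h. Lysates were made in RIPA buffer and 30 µg protein resolved by SDS-PAGE, blotted to PVDF and blocked with 1% BSA. Primary antibody ran overnight at 4 °C, HRP secondary 1 h at 37 °C. Detection was by ECL, with band intensity expressed relative to control.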

[22] = test system: RAW264.7; experiment: Down regulation of iNOS protein expression in LPS-stimulated mouse RAW264.7 cells at 20 uM after 24 hrs by Western blot analysis; assay type: functional; in short: as §3
[23] = target: Mitogen-activated protein kinase 1 and 3 (ERK2 and ERK1) (Mus musculus) (UniProt P63085+Q63844); experiment: Inhibition of Erk1/2 phosphorylation in LPS-stimulated mouse RAW264.7 cells at 5 to 20 uM after 30 mins by Western blot analysis; assay type: cell-based
In short: (§4)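 RAW 264.7 cells were pretreated with test agent, then stimulated with LPS for 30 min. Phospho-ERK, phospho-JNK and phospho-p38 were assessed by Western blot: RIPA lysates, 30 µg protein, SDS-PAGE, PVDF, primary antibody overnight at 4 °C, HRP secondary and ECL detection.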

[24] = target: MAP kinase p38 (Mus musculus) (UniProt P47811+O08911+Q9WUI1+Q9Z1B7); experiment: Inhibition of p38 phosphorylation in LPS-stimulated mouse RAW264.7 cells at 5 to 20 uM after 30 mins by Western blot analysis; assay type: cell-based; in short: as §4
[25] = test system: RAW264.7; experiment: Inhibition of JNK phosphorylation in LPS-stimulated mouse RAW264.7 cells at 5 to 20 uM after 30 mins by Western blot analysis; assay type: cell-based; in short: as §4

Mitogen-activated protein kinase 1 and 3 (ERK2 and ERK1) (Mus musculus), sequence (P63085 whole entry, looked up): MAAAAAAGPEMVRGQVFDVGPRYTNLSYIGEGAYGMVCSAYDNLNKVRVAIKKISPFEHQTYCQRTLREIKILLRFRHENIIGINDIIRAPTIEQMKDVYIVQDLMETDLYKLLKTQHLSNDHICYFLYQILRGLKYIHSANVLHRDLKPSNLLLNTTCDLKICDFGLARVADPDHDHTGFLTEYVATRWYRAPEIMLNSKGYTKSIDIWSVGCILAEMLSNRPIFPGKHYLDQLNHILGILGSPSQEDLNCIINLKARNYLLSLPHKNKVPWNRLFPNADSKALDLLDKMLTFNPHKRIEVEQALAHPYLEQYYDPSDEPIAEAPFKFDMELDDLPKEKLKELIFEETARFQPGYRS
Mitogen-activated protein kinase 1 and 3 (ERK2 and ERK1) (Mus musculus), sequence (Q63844 whole entry, looked up): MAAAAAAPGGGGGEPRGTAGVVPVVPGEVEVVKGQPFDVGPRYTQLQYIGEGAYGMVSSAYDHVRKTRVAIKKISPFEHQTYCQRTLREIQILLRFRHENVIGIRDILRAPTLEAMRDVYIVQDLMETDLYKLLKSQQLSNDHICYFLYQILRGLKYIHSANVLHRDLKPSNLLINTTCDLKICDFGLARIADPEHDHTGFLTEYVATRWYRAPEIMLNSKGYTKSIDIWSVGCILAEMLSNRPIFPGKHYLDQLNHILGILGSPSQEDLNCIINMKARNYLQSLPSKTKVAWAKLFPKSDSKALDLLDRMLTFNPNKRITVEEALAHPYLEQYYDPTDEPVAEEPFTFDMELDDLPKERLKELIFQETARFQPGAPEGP

- IC50 [1]: 0.58 µg/mL (≈ 1.66 µM)
- IC50 [2]: 4.93 µg/mL (≈ 14.2 µM)
- IC50 [4]: 17.8 µM
- inhibition [23]: Active
- inhibition [24]: inactive
Structure (SMILES): COc1cc(CCCc2c(OC)cc(O)c(OC)c2OC)ccc1O [VISCOLIN]
- Activity [3]: Non-toxic
- Activity [4]: Dose-dependent effect
- Activity [5]: Active
- Activity [6]: Active
- Activity [7]: Active
- Activity [8]: Active
- Activity [9]: Active
- Activity [10]: Active
- Activity [11]: Active
- Activity [12]: 3.92 U/mg
- Activity [13]: 4.28 U/mg
- Activity [14]: 4.98 U/mg
- Activity [15]: 2.45 U/mg
- Activity [16]: 3.46 U/mg
- Activity [17]: Active
- Activity [18]: Active
- Activity [19]: Dose-dependent effect
- Activity [20]: Dose-dependent effect
- Activity [21]: 70.6%
- Activity [22]: 83.8%
- inhibition [25]: inactive
